Molecules are shown by their SMILES.

The values below come from ChEMBL document CHEMBL4368914, “Tricyclic Indazoles-A Novel Class of Selective Estrogen Receptor Degrader Antagonists” (J Med Chem, 2019).

Data set [1] can be described thus: Fraction unbound in Alderley Park Han Wistar rat plasma by equilibrium dialysis. It counts as ADME, cell-free. A digest of the protocol: (§1)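 Equilibrium dialysis from DMSO stock in 10% plasma, either Alderley Park Han Wistar rat plasma or human plasma.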
The target in data set [2] is T1, Estrogen receptor (Homo sapiens, UniProt P03372).
T1 sequence (P03372 whole entry): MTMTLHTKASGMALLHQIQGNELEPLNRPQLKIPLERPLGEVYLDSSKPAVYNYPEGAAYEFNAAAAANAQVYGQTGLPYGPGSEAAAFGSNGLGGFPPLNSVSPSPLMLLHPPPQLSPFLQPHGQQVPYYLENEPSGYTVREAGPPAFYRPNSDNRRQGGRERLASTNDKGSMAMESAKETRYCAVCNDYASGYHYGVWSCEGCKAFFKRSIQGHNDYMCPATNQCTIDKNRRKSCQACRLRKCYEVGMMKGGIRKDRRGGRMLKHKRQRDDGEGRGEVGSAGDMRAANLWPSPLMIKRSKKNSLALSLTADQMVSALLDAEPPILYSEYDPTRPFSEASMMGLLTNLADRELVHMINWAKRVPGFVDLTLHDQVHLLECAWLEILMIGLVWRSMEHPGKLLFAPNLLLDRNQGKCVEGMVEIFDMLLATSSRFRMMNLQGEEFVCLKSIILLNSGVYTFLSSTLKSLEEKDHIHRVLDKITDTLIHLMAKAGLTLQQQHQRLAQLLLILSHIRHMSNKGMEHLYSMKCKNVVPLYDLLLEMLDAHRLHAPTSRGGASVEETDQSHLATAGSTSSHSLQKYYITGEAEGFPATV
The data set is described as follows: Binding affinity to recombinant human GST-tagged ERalpha LBD expressed in baculovirus-infected insect cells by lantha screen assay.

Data set [3] has as its target T1, Estrogen receptor. Briefly: Induction of ERalpha degradation in human MCF7 cells after 18 to 24 hrs by in multiplexed cell assay. It counts as cell-based. A digest of the protocol: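 MCF-7 cells were kept at 37 °C, 5% CO₂ in phenol red-free RPMI1640 with 5% charcoal-stripped FCS and 2 mmol/L glutamine. Compounds came from 10 mmol/L DMSO stocks.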
The nature of data set [4]: Lipophilicity, log D of the compound at pH 7.4 by shake flask method. The note with it: buffer. It counts as physicochemical. The gist of the method:
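Shake-flask measurement of logD at pH 7.4.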

Data set [5] can be described thus: Fraction unbound in 10% human plasma by equilibrium dialysis. It counts as ADME, cell-free. Particulars: 10% plasma. A digest of the protocol:
as §1

Data set [6] in a line: Intrinsic clearance in rat hepatocytes assessed per million cells. The note with it: read-out: CLH. It counts as ADME, cell-based, Hepatocyte. A digest of the protocol:
(§2)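 Rate of metabolism (µl/min/10⁶ cells) measured from DMSO stock in isolated hepatocytes diluted to 1x10⁶ cells/mL.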

Data set [7] can be described thus: Intrinsic clearance in human hepatocytes assessed per million cells. It counts as ADME, cell-based, Hepatocyte. The note with it: read-out: CLH. The gist of the method: as §2
The nature of data set [8]: Glutathione reactivity in human liver microsomes assessed as GSH trapping ratio of compound to clozapine. It counts as ADME, Microsome. A digest of the protocol:
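Glutathione trapping in human liver microsomes, expressed as a ratio to clozapine.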

Take `CC(C)CN1CCc2cc(O)ccc2[C@H]1c1ccc(/C=C/C(=O)O)cc1`: in data set [1], the fraction unbound amounted to 0.037.
Turning to `C[C@@H]1Cc2c(ccc3[nH]ncc23)[C@@H](c2ccc(/C=C/C(=O)O)cc2)N1CC(C)(C)F`, the IC50 on Estrogen receptor [2] is 1.58 nM; against Estrogen receptor [3] it was 0.316 nM. For the same compound, the logD in data set [4] was 2.9. The fraction unbound in data set [1] is 0.015; in data set [5], 0.0087. Also, the hepatocyte CLint in data set [6] came to 8 µL/min/1e6 cells; in data set [7], 78 µL/min/1e6 cells.
With `CC(C)CN1[C@H](c2c(F)cc(/C=C/C(=O)O)cc2F)c2ccc3[nH]ncc3c2C[C@H]1C`, the half-inhibitory concentration (IC50) on Estrogen receptor [2] is 1.26 nM; on Estrogen receptor [3] it was 0.794 nM. Further, the logD in data set [4] was determined as 3. In addition, the values for the unbound share (fraction unbound) in data set [1] and in data set [5] were 0.0052 and 0.0048, respectively. Besides, the figures for the hepatocyte CLint in data set [6] and in data set [7] were 19 µL/min/1e6 cells and 22 µL/min/1e6 cells, respectively. Further, the Ratio in data set [8] is recorded as below 0.04.
As to `COc1cc(/C=C/C(=O)O)ccc1[C@]1(C)c2ccc3[nH]ncc3c2C[C@@H](C)N1CC(C)(C)F`, the half-maximal inhibitory concentration (IC50) at Estrogen receptor [2] was 3.98 nM; on Estrogen receptor [3], 2.51 nM. Moreover, the pH-dependent lipophilicity (logD) in data set [4] worked out at 1.9. This compound also registered a free fraction (fraction unbound) in data set [5] of 0.077. Further, the hepatocyte CLint in data set [6] stood at 10 µL/min/1e6 cells; in data set [7] it was 4 µL/min/1e6 cells.
Turning to `C[C@@H]1Cc2c(ccc3[nH]ncc23)[C@@](C)(c2c(F)cc(/C=C/C(=O)O)cc2F)N1CC(C)(F)F`, the values for the IC50 on Estrogen receptor [2] and on Estrogen receptor [3] were 0.316 nM and 0.794 nM, respectively. Moreover, the logD in data set [4] came to 3. In addition, the fraction unbound was found to be 0.0076 in data set [1] and 0.0027 in data set [5]. Moreover, the hepatocyte CLint in data set [6] is 20 µL/min/1e6 cells; in data set [7] it was 6 µL/min/1e6 cells.
As to `COc1cc(/C=C/C(=O)O)c(F)cc1[C@@H]1c2ccc3[nH]ncc3c2C[C@@H](C)N1CC(C)(F)F`, the figures for the IC50 on Estrogen receptor [2] and against Estrogen receptor [3] were 0.501 nM and 0.316 nM, respectively. Besides, the logD in data set [4] worked out at 2.6. In addition, in data set [5], the fraction unbound was determined as 0.012. Moreover, the hepatocyte CLint turned out to be 22 µL/min/1e6 cells in data set [6] and 5 µL/min/1e6 cells in data set [7].
In the case of `COc1c([C@@H]2c3ccc4[nH]ncc4c3C[C@@H](C)N2CC(C)(F)F)ccc(/C=C/C(=O)O)c1F`, the concentration for half-maximal inhibition (IC50) on Estrogen receptor [2] is 1.26 nM; against Estrogen receptor [3], 6.31 nM. In data set [4], the logD is 2.6. The compound also gave a free fraction (fraction unbound) in data set [5] of 0.0082. Besides, the hepatocyte CLint in data set [6] amounted to 17 µL/min/1e6 cells; in data set [7], 7 µL/min/1e6 cells.
For the compound `CC(C)CN1CCc2c(ccc3[nH]ccc23)C1c1ccc(/C=C/C(=O)O)cc1` (stereo unspecified), the 50% inhibitory concentration (IC50) on Estrogen receptor [2] is 316 nM; at Estrogen receptor [3], 63.1 nM. In data set [4], this compound returned a pH-dependent lipophilicity (logD) of 1.7. The fraction unbound in data set [1] worked out at 0.068; in data set [5], 0.033. Also, the figures for the hepatocyte CLint in data set [6] and in data set [7] were 20 µL/min/1e6 cells and 8 µL/min/1e6 cells, respectively.
`CC(C)CN1[C@H](c2ccc(/C=C/C(=O)O)cc2)c2ccc3[nH]ncc3c2C[C@H]1C`: the concentration for half-maximal inhibition (IC50) at Estrogen receptor [2] is 10 nM; at Estrogen receptor [3], 0.631 nM. The fraction unbound worked out at 0.034 in data set [1] and 0.022 in data set [5]. Besides, the hepatocyte CLint in data set [6] amounted to 7 µL/min/1e6 cells; in data set [7], 30 µL/min/1e6 cells. Moreover, in data set [8], the Ratio is listed as below 0.04.
With `CC(C)CN1CCc2cccc3[nH]cc(c23)C1c1ccc(/C=C/C(=O)O)cc1` (stereo unspecified), the values for the half-inhibitory concentration (IC50) at Estrogen receptor [2] and at Estrogen receptor [3] were 39800 nM and above 10000 nM, respectively. In data set [4], the logD was 1. In data set [5], this compound had a fraction unbound of 0.11. Further, the hepatocyte CLint in data set [6] is 10 µL/min/1e6 cells.
For `COc1cc(/C=C/C(=O)O)cc(F)c1[C@@H]1c2ccc3[nH]ncc3c2C[C@@H](C)N1CC(C)(F)F`, the half-inhibitory concentration (IC50) at Estrogen receptor [2] was 0.316 nM; at Estrogen receptor [3], 0.2 nM. The logD in data set [4] was determined as 2.8. In data set [5], the fraction unbound was 0.007. Besides, the values for the hepatocyte CLint in data set [6] and in data set [7] were 32 µL/min/1e6 cells and 6 µL/min/1e6 cells, respectively.
